From ChEMBL document CHEMBL1125074, “Autoxidation of the serotonergic neurotoxin 5,7-dihydroxytryptamine” (J Med Chem, 1990) come the findings set out here.

The nature of data set [1]: Dissociation constant (pKa) was determined by spectrophotometric method. The format is physicochemical. The method, boiled down:
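Compound (ca. 0.1 mM) first dissolved in phosphate buffer pH 2.2 (μ = 0.1); UV-visible spectrum recorded, then pH raised in ca. 0.5-unit steps to pH 10 with NaOH, spectrum taken at each step. pKa calculated from the pH-dependent shift in λmax of the two intense UV bands.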

Data set [2] is filed under the species Mus musculus. Nature of the data set: Compound was evaluated for lethal dose against mouse brain. The format is toxicity, organism-based. As to conditions: in vivo.
A short description of data set [3]: Compound was autooxidized for 2 hour at 37 degree Celsius in pH 7.4 phosphate buffer Pseudo-first-order rate constant. The data set is classed as ADME. As to conditions: pH 7.4, 2 h. The method, boiled down:
(§1)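 5,7-DHT (0.5–1.0 mM) autoxidised at 37 °C in pH 7.4 phosphate buffer (μ = 0.2), with air vigorously bubbled through. Loss of 5,7-DHT was followed by HPLC peak area (reversed-phase RP-18; triethylamine/acetic acid mobile phase, pH 3.30; UV detection at 254 nm). The rate constant came from linear ln(peak area) vs time plots over the first 2 h.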

Data set [4] can be described thus: Dissociation constant (pKa) was reported after potentiometric titration with 0.2 mM KOH. The data set is classed as physicochemical.
Data set [5] is described as follows: Compound was autooxidized for 2 hour at 37 degree Celsius in pH 7.4 phosphate buffer pseudo-first-order rate constant 0.1 mM EDTA. As to conditions: pH 7.4, 2 h. The format is ADME.
The nature of data set [6]: Pseudo-first-order rate constant was determined in pH 7.4 phosphate buffer in presence 50 mM EDTA. The format is ADME.
Data set [7] can be described thus: Compound was autooxidized for 2 hour at 37 degree Celsius in pH 7.4 Pseudo-first-order rate constant. The format is ADME. As to conditions: pH 7.4, 2 h. The method, boiled down: as §1
Data set [8] in a line: Pseudo-first-order rate constant was determined in pH 7.4 phosphate buffer in presence 0.5 mM EDTA. The data set is classed as ADME.
The nature of data set [9]: Pseudo-first-order rate constant was determined in pH 7.4 phosphate buffer in presence 70 mM EDTA. The format is ADME.
A short description of data set [10]: Half-life was reported for stability at pH 8. The format is physicochemical. As to conditions: buffer.
The nature of data set [11]: Half-life was reported for slow rate of autooxidation reaction. The data set is classed as ADME.

Structures are written as SMILES.

For the compound `NCCc1c[nH]c2c1C(=O)C(O)=C(C1=C(O)c3[nH]cc(CCN)c3C(=O)C1=O)C2=O`, in data set [1], the pKa (as a rule, the pH at which an ionisable group is half protonated) amounted to 6.5.
In [1], `NCCc1c[nH]c2c1C(=O)C(=O)C=C2O` yielded a pKa of 5.6. The compound further gave an LD50 in data set [2] of 21 µg.
As for `NCCc1c[nH]c2c(O)cc(O)cc12`, the K was 0.012 min⁻¹ in data set [3]; 0.012 min⁻¹ in [5]; 0.014 min⁻¹ in data set [6]; 0.046 min⁻¹ in data set [7]; 0.017 min⁻¹ in data set [8]; 0.015 min⁻¹ in [9]. The same compound returned a pKa in data set [4] of 4.8.
Regarding `CC1(C)CC=CN1[O]`, the values for the half-life in data set [10] and in [11] were 35 min and 1 min, respectively.
